Experimental data published in ChEMBL document CHEMBL1138022, “Structurally simplified macrolactone analogues of halichondrin B” (Bioorg Med Chem Lett, 2004).
pIC50: −log10 of the molar value.

How the values were obtained:
[1] = tested on: P388; experiment: Fold resistance calculated as the inhibition concentration ratio between retrovirally transformed P388/VMDRC.04 and parental P388 cells; assay type: functional
Outline: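 P-glycoprotein-mediated efflux assessed in murine P388/VMDRC.04, a retrovirally transformed multidrug-resistant subline of P388/S leukemia cells, alongside parental P388 cells. Growth inhibition IC50 was measured in each line. Fold resistance is the IC50 ratio of P388/VMDRC.04 to parental P388.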

[2] = tested on: DLD-1; experiment: In vitro inhibitory concentration required to inhibit the growth of DLD-1 cells under continuous exposure conditions for 3-4 days; assay type: functional, cell-based; conditions: Homo sapiens
Outline: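 Human colon cancer DLD-1 cells were exposed to compound continuously for 3–4 days and growth inhibition was measured. IC50 is given ± SEM, with n the number of experiments.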

[3] = tested on: U-937; experiment: In vitro inhibitory concentration required to inhibit the growth of U937 cells was determined by mitotic block reversibility assay; assay type: functional; conditions: Homo sapiens
Outline: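 Reversibility assay in human histiocytic lymphoma U937 cells. After drug washout, flow cytometry scored whether a complete mitotic block was still maintained 10 h later.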

Structure (SMILES)	FR [1]	pIC50 [2]	IC99 [3] [µM]
C=C1C[C@@H]2CC[C@@]34C[C@@H]5O[C@@H]6C(O[C@H]7CC[C@H](CC(=O)O[C@@H]8[C@@H](OC)[C@@H](O)[C@H](CCO)O[C@H]8C[C@H]8O[C@@H](CC[C@@H]1O2)C[C@@H](C)C8=C)O[C@@H]7[C@@H]6O3)[C@H]5O4	12	8.74	0.1
C=C1C[C@@H]2CC[C@@]34C[C@@H]5O[C@@H]6C(O[C@H]7CC[C@H](CC(=O)O[C@@H]8[C@@H](OC)[C@H](C[C@@H](O)CC(O)CO)O[C@H]8C[C@H]8O[C@@H](CC[C@@H]1O2)C[C@@H](C)C8=C)O[C@@H]7[C@@H]6O3)[C@H]5O4 (stereo partly specified)	15	8.72	0.03
